Experiments:
[1] = Stability of the compound in DMSO; assay type: physicochemical
MDA-MB-231 = assay: Antiproliferative activity against human MDA-MB-231 cells assessed as inhibition of cell growth incubated for 72 hrs by MTT assay; assay type: functional
In short: (§1)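 MTT viability read-out after 72 h exposure of TNBC cells to increasing compound concentrations. GI50 = concentration giving 50% growth inhibition; mean ± SD from at least two independent experiments run in duplicate. Stocks of the ester prodrugs prepared in DMF, parent compound stocks in DMSO.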

[2] = Inhibition of CREB (unknown origin) expressed in HEK293T cells transfected with pCRE-RLuc assessed as inhibition of forskolin-induced CREB transcription activity by luciferase reporter gene assay; assay type: cell-based; conditions: Homo sapiens, HEK-293T
In short: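 HEK293T cells transiently transfected with pCRE-RLuc (Renilla luciferase under CREB control), treated with graded compound concentrations, then stimulated with forskolin to raise CREB phosphorylation; luciferase signal read. IC50 = concentration halving reporter transcription; mean ± SD of at least two experiments in triplicate. Prodrug stocks in DMF, parent in DMSO.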

[3] = Ratio of GI50 for human MDA-MB-231 cells to GI50 for human MDA-MB-468 cells assessed as cell growth inhibition measured after 72 hrs by MTT assay; assay type: functional
MDA-MB-468 = assay: Antiproliferative activity against human MDA-MB-468 cells assessed as inhibition of cell growth incubated for 72 hrs by MTT assay; assay type: functional; in short: as §1
[4] = Aqueous solubility of the compound in distilled de-ionized water; assay type: physicochemical
[5] = Stability of the compound in DMEM at 200 uM incubated for 5 to 30 mins in presence of 10% FBS by HPLC analysis; conditions: time min 5-30
In short: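 Compound at 200 μM incubated in DMEM with 10% FBS at 37 °C; aliquots withdrawn at various time points and analysed by HPLC, peaks assigned by comparison with authentic reference samples.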

SMILES | Stabilty [1] | GI50 (MDA-MB-231) [nM] | IC50 [2] [nM] | Ratio IC50 [3] | GI50 (MDA-MB-468) [nM] | solubility [4] [mg/mL] | Stability [5]
NCCCOc1cc2ccccc2cc1C(=O)Oc1cc(Cl)ccc1NC(=O)c1cc2ccccc2cc1OCCN | Unstable | 540 | 260 | 10 | 45 | – | –
Cl.Cl.NCCCOc1cc2ccccc2cc1C(=O)Nc1ccc(Cl)cc1OC(=O)c1cc2ccccc2cc1OCCN | Unstable | 670 | 250 | 10 | 32 | > 100 | Unstable
Cl.NCCCOc1cc2ccccc2cc1C(=O)NCCOc1cc2ccccc2cc1C(=O)Nc1ccc(Cl)cc1O | – | – | – | – | – | < 0.5 | –
